According to article PMC3148415 (Molecular pharmaceutics, 2011):

Tested on: U87MG human glioma xenografts
Test: Biodistribution in athymic nude mice bearing U87MG human glioma xenografts
Assay type: in vivo
Settings: 4 h p.i., tail vein injection
How it was run: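 Female athymic nu/nu mice carried U87MG xenografts (5 × 10^6 cells s.c. in both upper shoulder flanks) and were used 4 weeks after inoculation. HPLC-purified 64Cu tracer in saline (~30 μCi/mL, 0.20 μm filtered) was given at ~3 μCi by tail vein. Five mice per time point (0.5, 1, 2, 4, 24 h p.i.) were killed by pentobarbital overdose. Heart blood and organs were weighed and γ-counted, giving %ID/g and %ID/organ.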

tumor uptake: 1.8 %ID/g
Structure (SMILES): [Cl][64Cu][Cl] [^64CuCl2]
